Assay results published in ChEMBL document CHEMBL4400576, “Identification of Pyrazolo[1,5-a]pyridine-3-carboxamide Diaryl Derivatives as Drug Resistant Antituberculosis Agents” (ACS Med Chem Lett, 2019).
Values after ≈ are worked out from the molar mass of the structure shown.

Key:
[1] = system: Mycobacterium tuberculosis; assay: Antibacterial activity against Mycobacterium tuberculosis H37Rv harboring LuxAB incubated for 10 days under anaerobic conditions followed by incubation under aerobic conditions for 28 hrs by LORA method; assay type: functional
Outline: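 MIC against H37Rv by low oxygen recovery assay (LORA). Test concentrations 0.02 to 5 μg/mL.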

[2] = system: Mycobacterium tuberculosis; assay: Antibacterial activity against RMP-resistant Mycobacterium tuberculosis after 7 days by microplate alamar blue assay; assay type: functional; conditions: 168 h
Outline: (§1)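 MABA MIC against rINH and rRMP Mtb strains. Test concentrations 0.002 to 0.5 μg/mL.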

[3] = system: Mycobacterium tuberculosis; assay: Antibacterial activity against INH-resistant Mycobacterium tuberculosis after 7 days by microplate alamar blue assay; assay type: functional; conditions: 168 h; outline: as §1
[4] = system: Mycobacterium tuberculosis; assay: Antitubercular activity against Mycobacterium tuberculosis H37Ra harboring pTYOK infected in Balb/c mouse assessed as reduction in lung bacterial burden at 50 mg/kg, po administered once daily via gavage for 5 days measured post last dose by luminometric method; assay type: functional
Outline: (§2)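 Mice infected i.v. with log-phase selectable marker-free autoluminescent Mtb H37Ra, 2 ×10^6 CFU per mouse. Dosed once daily by oral gavage for 5 consecutive days at 10 or 50 mg/kg/day. Untreated group received CMC-Na. Bacterial burden read daily as bioluminescence (RLU) in the same live mice.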

[5] = system: Mycobacterium tuberculosis; assay: Antitubercular activity against Mycobacterium tuberculosis H37Ra harboring pTYOK infected in Balb/c mouse assessed as reduction in spleen bacterial burden at 50 mg/kg, po administered once daily via gavage for 5 days measured post last dose by luminometric method; assay type: functional; outline: as §2
[6] = system: Mycobacterium tuberculosis; assay: Antitubercular activity against Mycobacterium tuberculosis H37Ra harboring pTYOK infected in Balb/c mouse assessed as reduction in bacterial burden administered once daily via oral gavage for 5 days measured post last dose by luminometric method; assay type: functional, organism-based; outline: as §2
[7] = system: Mycobacterium tuberculosis; assay: Antitubercular activity against Mycobacterium tuberculosis H37Ra harboring pTYOK infected in Balb/c mouse assessed as reduction in lung bacterial burden at 10 mg/kg, po administered once daily via gavage for 5 days measured post last dose by luminometric method; assay type: functional; outline: as §2
[8] = system: Mycobacterium tuberculosis; assay: Antitubercular activity against Mycobacterium tuberculosis H37Ra harboring pTYOK infected in Balb/c mouse assessed as reduction in spleen bacterial burden at 10 mg/kg, po administered once daily via gavage for 5 days measured post last dose by luminometric method; assay type: functional; outline: as §2

`COc1ccn2nc(C)c(C(=O)NCc3ccc(-c4ccc(OC(F)(F)F)cc4)s3)c2c1` showed an MIC90 [1] of over 5 µg/mL, an MIC90 [2] of 0.465 µg/mL (≈ 1.01 µM) and an MIC90 [3] of 0.002 µg/mL (≈ 0.00433 µM).
With `COc1ccn2nc(C)c(C(=O)NCc3ncc(-c4ccc(OC(F)(F)F)cc4)[nH]3)c2c1` the MIC90 [1] was over 5 µg/mL.
Work on `COc1ccn2nc(C)c(C(=O)NCc3ncc(-c4ccc(OC(F)(F)F)cc4)o3)c2c1` yielded an MIC90 [1] of 2.84 µg/mL (≈ 6.36 µM).
`CC(=O)NC[C@H]1CN(c2ccc(N3CCOCC3)c(F)c2)C(=O)O1` [LINEZOLID] showed an MIC90 [1] of 5.98 µg/mL (≈ 17.7 µM), an MIC90 [2] of 1.87 µg/mL (≈ 5.54 µM) and an MIC90 [3] of 0.953 µg/mL (≈ 2.82 µM).
For `COc1ccn2nc(C)c(C(=O)NCc3ccc(-c4ccc(OC(F)(F)F)cc4)c(OC)c3)c2c1`, the MIC90 [1] was over 5 µg/mL, the MIC90 [2] was under 0.002 µg/mL and the MIC90 [3] was 0.003 µg/mL (≈ 0.00618 µM).
Work on `COc1ccn2nc(C)c(C(=O)NCc3ccc(-c4ccc(OC(F)(F)F)cc4)cc3C)c2c1` yielded an MIC90 [1] of over 5 µg/mL.
`COc1ccn2nc(C)c(C(=O)NCc3ccc(-c4ccc(OC(F)(F)F)cc4)nc3)c2c1` was tested, and the MIC90 [1] was 4.36 µg/mL (≈ 9.55 µM), the MIC90 [2] was 0.458 µg/mL (≈ 1 µM) and the MIC90 [3] was 0.004 µg/mL (≈ 0.00876 µM).
In the case of `COc1ccn2nc(C)c(C(=O)NCc3cnc(-c4ccc(OC(F)(F)F)cc4)s3)c2c1`, the MIC90 [1] is reported as over 5 µg/mL.
For `COc1ccn2nc(C)c(C(=O)NCc3ccc(-c4ccc(OC(F)(F)F)cc4)cn3)c2c1`, the MIC90 [1] was over 5 µg/mL, the “fold change (FC)” value [4] was 1 log10RLU and the MIC90 [2] was under 0.002 µg/mL. The “fold change (FC)” value [5] was 0.61 log10RLU, the Activity [6] was “Dose-dependent effect” and the MIC90 [3] was 0.002 µg/mL (≈ 0.00438 µM).
With `COc1ccn2nc(C)c(C(=O)NCc3ccc(-c4ccc(OC(F)(F)F)cc4)cc3OC)c2c1` the MIC90 [1] was 2.25 µg/mL (≈ 4.63 µM).
For `NNC(=O)c1ccncc1` [ISONIAZID], the MIC90 [1] was over 128 µg/mL, the MIC90 [2] was 0.438 µg/mL (≈ 3.19 µM) and the MIC90 [3] was over 8 µg/mL.
For `COc1ccn2nc(C)c(C(=O)NCc3cn(-c4ccc(OC(F)(F)F)cc4)nn3)c2c1`, the MIC90 [1] was over 5 µg/mL.
Molecule `COc1ccn2nc(C)c(C(=O)NCc3nnc(-c4ccc(OC(F)(F)F)cc4)o3)c2c1` has an MIC90 [1] of over 5 µg/mL.
In the case of `CO[C@H]1/C=C/O[C@@]2(C)Oc3c(C)c(O)c4c(O)c(c(/C=N/N5CCN(C)CC5)c(O)c4c3C2=O)NC(=O)/C(C)=C\C=C\[C@H](C)[C@H](O)[C@@H](C)[C@@H](O)[C@@H](C)[C@H](OC(C)=O)[C@@H]1C` [RIFAMPIN], the “fold change (FC)” value [7] is reported as 1.42 log10RLU, the “fold change (FC)” value [8] is reported as 1.34 log10RLU and the MIC90 [1] is reported as 2.95 µg/mL (≈ 3.58 µM). For the same molecule, the MIC90 [2] was over 2 µg/mL and the MIC90 [3] was under 0.008 µg/mL.
For `COc1ccn2nc(C)c(C(=O)NCc3ccc(-c4ccc(OC(F)(F)F)cc4)c(C)c3)c2c1`, the MIC90 [1] was 2.28 µg/mL (≈ 4.86 µM), the MIC90 [2] was under 0.002 µg/mL and the MIC90 [3] was under 0.002 µg/mL.
With `COc1ccn2nc(C)c(C(=O)NCc3ccc(-c4ccc(OC(F)(F)F)cc4)cc3C(F)(F)F)c2c1` the MIC90 [1] was over 5 µg/mL.
Molecule `COc1ccn2nc(C)c(C(=O)NCc3ccc(-c4ccc(OC(F)(F)F)cc4)c(C(F)(F)F)c3)c2c1` has an MIC90 [1] of over 5 µg/mL, an MIC90 [2] of under 0.002 µg/mL and an MIC90 [3] of 0.003 µg/mL (≈ 0.00573 µM).
With `COc1nc2ccc(Br)cc2cc1[C@@H](c1ccccc1)[C@@](O)(CCN(C)C)c1cccc2ccccc12` [BEDAQUILINE] the MIC90 [2] was under 0.016 µg/mL and the MIC90 [3] was under 0.016 µg/mL.
`COc1ccn2nc(C)c(C(=O)NCc3ccc(-c4ccc(OC(F)(F)F)cc4)c(F)c3)c2c1` was tested, and the MIC90 [1] was over 5 µg/mL, the MIC90 [2] was under 0.002 µg/mL and the MIC90 [3] was 0.004 µg/mL (≈ 0.00845 µM).
For `COc1ccn2nc(C)c(C(=O)NCc3ccc(-c4ccc(OC(F)(F)F)cc4)cc3F)c2c1`, the MIC90 [1] was over 5 µg/mL, the MIC90 [2] was under 0.002 µg/mL and the MIC90 [3] was 0.004 µg/mL (≈ 0.00845 µM).
